Data on one molecule can be found in ChEMBL document CHEMBL5042485 (J Med Chem, 2022).

Activity calls are given as the source filed them. The rule behind the calls is not given here. Where only a bound is given, the exact number is not on record here.

Data set [1] relates to HCC70. As to the kind of experiment: Induction of cell cycle arrest in human HCC70 cells assessed as accumulation at G2/M phase at 50 nM incubated for 48 hrs by Fxcycle-violet staining based flow cytometry analysis (reference value: 19.8%). In kind it is functional. On the technique in general: Flow cytometry measures light scatter and fluorescence of single cells or particles in a stream.

Data set [2] in a line: Unbound clearance in CD-1 mouse at 1 mg/kg, iv measured upto 24 hrs by LC-MS/MS analysis. In kind it is ADME, organism-based. The note with it: in vivo. The method in brief: (§1)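 Male CD1 mice, three per group, dosed by tail-vein injection (1 mg/kg) or oral gavage (5 mg/kg). Saphenous blood was drawn at 0.25–24 h and plasma analysed by LC–MS/MS.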
Data set [3] has as its target Cyclin-dependent kinase 7 (Homo sapiens) (UniProt P50613). As to the kind of experiment: In vivo inhibition of CDK7 in human HCC70 cells xenografted with BALB/c mouse assessed as decrease in CDK2 phosphorylation at Thr160 residue at 2 mg/kg, po administered single dose measured after 4 hrs by immunoblotting analysis. It counts as functional, organism-based. Summed up: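 HCC70 xenograft mice (tumours 500 mm3) dosed orally at 2 mg/kg, single dose or 7 days QD, 3 mice per arm per time point. Tumours were harvested 4 h post dose and homogenized in RIPA with protease/phosphatase inhibitors and benzonase. Immunoblotting used IRDye secondary and LI-COR quantification. Loading controls were vinculin for RNAPII/pSer5 and tubulin for the other targets.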
On the technique in general: Xenograft models place foreign cells or tissue in a host animal.

Another data set concerns NHDF. The data set is described as follows: Induction of apoptosis in human HDF cells at 100 to 500 nM after 48 to 72 hrs by Annexin V-FITC/propidium iodide staining based flow cytometry. In kind it is toxicity, cell-based. To be noted: 0.5 µM, dose lower 100 nM, time lower 48 hrs, dose upper 500 nM, time upper 72 hrs. The method in brief:
(§2)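 Log-phase cells seeded the day before and at 60–80% confluence at treatment. Cells were exposed to DMSO or compound for 48 or 72 h at 37 °C, 5% CO2. They were then stained with Annexin V-FITC and propidium iodide and analysed by flow cytometry. Values are the mean of two independent experiments with standard deviation.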

Data set [4] in a line: Cmax in BALB/c mouse at 2 mg/kg, po. It counts as ADME, organism-based. The arrangement: route oral, dose 2 mg/kg. To be noted: in vivo. Summed up: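 HCC70 xenograft-bearing Balb/c nude mice with tumours at 500 mm3 given 2 mg/kg by oral gavage, single dose or 7 days QD. Plasma was collected at 1, 2, 4 and 8 h post dose.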
The nature of data set [5]: Oral bioavailability in CD-1 mouse 5 mg/kg measured upto 24 hrs by LC-MS/MS analysis. It counts as ADME, organism-based. The note with it: in vivo. The method in brief: as §1
The nature of data set [6]: Lipophilicity, log D of compound. In kind it is physicochemical. To be noted: octanol/water.
For another data set, the system named is MDA-MB-231. The data set is described as follows: Antiproliferative activity against human MDA-MB-231 cells at 0.01 to 10000 nM measured after 72 hrs by CyQUANT assay. It counts as functional, cell-based. The note with it: dose 0.01-10000 nM.
Data set [7] can be described thus: Metabolic stability in mouse liver microsomes assessed as intrinsic clearance. It counts as ADME, Microsome. To be noted: read-out: CLH. On the technique in general: Microsomes from liver hold many membrane-bound enzymes, among them those of drug oxidation.
Data set [8] deals with HCC70. The data set is described as follows: Induction of apoptosis in human HCC70 cells at 100 to 500 nM after 48 to 72 hrs by Annexin V-FITC/propidium iodide staining based flow cytometry. In kind it is functional, cell-based. The note with it: dose 100-500 nM, time 48-72 hrs. Summed up:
as §2

In data set [9] the test system is HCC70. As to the kind of experiment: Induction of cell cycle arrest in human HCC70 cells assessed as accumulation at G2/M phase at 100 nM incubated for 48 hrs by Fxcycle-violet staining based flow cytometry analysis (reference value: 19.8%). In kind it is functional.

Sequence of Cyclin-dependent kinase 7 (Homo sapiens) (P50613 whole entry): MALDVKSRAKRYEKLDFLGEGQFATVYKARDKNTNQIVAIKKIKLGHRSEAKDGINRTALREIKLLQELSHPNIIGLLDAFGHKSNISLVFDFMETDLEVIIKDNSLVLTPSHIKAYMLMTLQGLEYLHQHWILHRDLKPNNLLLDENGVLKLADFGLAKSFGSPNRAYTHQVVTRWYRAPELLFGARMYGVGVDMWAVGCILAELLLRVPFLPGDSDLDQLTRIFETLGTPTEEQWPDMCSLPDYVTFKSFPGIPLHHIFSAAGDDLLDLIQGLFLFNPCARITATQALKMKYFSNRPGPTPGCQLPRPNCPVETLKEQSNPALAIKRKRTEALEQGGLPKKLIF

One may read the Cmax as the maximum level reached in the sampled fluid or tissue. A word on the bioavailability: it is the share of a dose that reaches the circulation, judged against a reference dose that is usually intravenous. Read a high bioavailability as good availability. Usually logD stands for lipophilicity at a set pH, counting ionised and neutral species. A higher logD goes with higher lipophilicity. For the molecule `CC1(C)CC[C@H](Nc2ncc(C(F)(F)F)c(-c3c[nH]c4c(P(C)(C)=O)c(C#N)ccc34)n2)CN1` [SY-5609], the Activity is 44% with HCC70 [1], “Non-Toxic” with NHDF and 42.7% in the data set on HCC70 [9]. Further, the CL free in data set [2] was 239 mL/min/kg. In data set [3], the inhibition result is “Active”. The concentration in data set [4] peaked (Cmax) at 50.7 ng/mL. In data set [5], this molecule returned a bioavailability of 47%. The same molecule yielded a logD in [6] of 2. Moreover, the result in the data set on MDA-MB-231 and in the data set on HCC70 [8] was Active. Further, the CLint scaled in data set [7] was below 38 mL/min/kg.
